Test results taken from ChEMBL document CHEMBL1127497, “Studies on antiulcer drugs. 7. 2-Guanidino-4-pyridylthiazoles as histamine H2-receptor antagonists with potent gastroprotective effects against nonsteroidal antiinflammatory drug-induced injury” (J Med Chem, 1994).

Columns and labels:
[1] = molecular target: Histamine H2 receptor (Cavia porcellus) (UniProt P47747); assay: H2 receptor antagonistic activity against histamine stimulated chronotropic response in isolated guinea pig right atrium at 1x10E-6 g/mL.; format: functional, tissue-based; conditions: Cardiac atrium
Outline: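 Guinea pig atrial strip under 0.3–0.6 g tension in Tyrode solution, 30 °C, gassed with 95% O2-5% CO2. Beating rate recorded. Histamine HCl 1 × 10-6 g/mL given; after washout, test compound added (single-concentration screen 1 × 10-6 g/mL) and histamine response compared before and 30 min after dosing. IC50 from three doses by probit analysis, three atria per dose.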

Rattus norvegicus [2] = assay: Inhibition of histamine stimulated gastric acid secretion in lumen perfused anaesthetized rats after 1 mg/kg intravenous dose; format: functional; conditions: Stomach
Outline: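 Male SD rats (~250 g), fasted 24 h, urethane 1.25 g/kg ip. Stomach lumen perfused with saline; perfusate titrated with 25 mM NaOH. Histamine infused iv at 3 mg/kg/h. At plateau, compound given iv at 1 mg/kg. Result expressed as maximal inhibition of acid output; n = 2.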

Rattus norvegicus [3] = assay: Evaluated against aspirin induced gastric lesions in rats after peroral dose of 100 mg/kg; format: functional; conditions: Stomach, route oral
Outline: (§1)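 Male SD rats (~200 g), fasted 24 h. Test compound given orally in 0.1% MC, then aspirin 200 mg/kg in 0.2 N HCl/0.1% MC (10 mL/kg) orally 30 min later. Rats killed 1 h after aspirin. Ulcer index is the summed lesion length (mm); % inhibition is relative to controls. Seven rats per group for screening; ED50 by probit from three doses, ten rats per dose.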

Canis familiaris [4] = assay: Evaluated against tetragastrin stimulated gastric acid secretion in conscious Hiedenhain-pouch dogs at a dose of 0.32 mg/kg, po; format: functional; conditions: Canis lupus familiaris, Stomach
Outline: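 Beagle Heidenhain-pouch dogs, 8–13 kg, oral dosing. Acid concentration titrated to pH 7 with 0.1 N NaOH; total acid output is volume × concentration. Change is relative to predosing output. ED50 by probit from three or four doses, three or four dogs per dose.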

Canis familiaris [5] = species on record: Canis familiaris; assay: animal or person; conditions: Canis lupus familiaris, Stomach, po, read-out: Inhibition
Rattus norvegicus [6] = assay: Inhibition of aspirin induced gastric lesions in rats after peroral dose of 32 mg/kg; format: functional; conditions: Stomach, route oral; outline: as §1

Sequence of Histamine H2 receptor (Cavia porcellus) (P47747 whole entry): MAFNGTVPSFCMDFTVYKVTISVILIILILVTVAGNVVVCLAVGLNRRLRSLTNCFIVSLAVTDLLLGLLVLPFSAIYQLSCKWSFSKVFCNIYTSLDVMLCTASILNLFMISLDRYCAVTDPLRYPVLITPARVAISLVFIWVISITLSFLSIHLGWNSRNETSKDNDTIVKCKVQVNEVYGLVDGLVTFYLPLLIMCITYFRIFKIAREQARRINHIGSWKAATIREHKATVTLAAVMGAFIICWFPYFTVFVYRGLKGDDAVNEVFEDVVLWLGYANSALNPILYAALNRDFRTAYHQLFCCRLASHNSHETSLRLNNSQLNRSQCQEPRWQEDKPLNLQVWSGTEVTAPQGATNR

Row | SMILES | inhibition [1] | inhibition in vivo at 1 mg/kg (Rattus norvegicus [2]) | inhibition in vivo at 100 mg/kg (Rattus norvegicus [3]) | inhibition in vivo at 0.32 mg/kg (Canis familiaris [4]) | inhibition in vivo at 22 mg/kg (Canis familiaris [5]) | inhibition in vivo at 32 mg/kg (Rattus norvegicus [6])
1 | CC(=O)OCC(=O)NCCCOc1cccc(CN2CCCCC2)c1 [ROXATIDINE ACETATE] | 76% | 84% | 31% | 58% |  | 
2 | CN/C(=N\CCSCc1nc[nH]c1C)NC#N [CIMETIDINE] | 43% | 53% |  |  | 22% | 33%
